In data set [1] the test system is Human immunodeficiency virus 1. Kind of data set: Antiviral activity against HIV1 3B in MT2 cells. In kind it is functional, organism-based. The settings on record: Human immunodeficiency virus 1, 3B. The procedure, abridged:
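HIV-1 IIIB infection of human MT-2 T-cells. Protection was read by MTT colorimetric assay. Curves used triplicate samples at each concentration.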

Data set [2] is described as follows: Cytotoxicity against MT2 cells. In kind it is cell-based. The settings on record: human. The procedure, abridged:
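Growth of MT-2 cells was measured by MTT colorimetric read-out, run at the same time as the anti-HIV-1 IIIB protection assay.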

Data set [3] in a line: Ratio of CC50 for MT cells/EC50 for HIV1. In kind it is functional.

As a reminder, the pEC50 is the EC50 on a negative log10 scale, so that one unit is a factor of ten. A high value points to a small EC50. The term CC50 denotes the concentration giving 50% cytotoxicity. A high value points to better tolerance by the cells.

pEC50: −log10 of the molar value.

As to `CC(C)=CCOc1cc(Nc2nccc(N)n2)ccc1Cl`, the pEC50 in data set [1] is 7.12. In data set [2], this molecule gave a CC50 of 500 nM.
`COCc1ccnc(Nc2ccc(Cl)c(OCC=C(C)C)c2)n1` yielded a 50% cytotoxic concentration (CC50) in data set [2] above 25000 nM.
For `CC(C)=CCOc1cc(Nc2ncccn2)ccc1C#N`, in data set [1], the pEC50 was 7.77. In data set [2], this molecule showed a CC50 of 36 nM.
On to `COc1cc(OC)nc(Nc2ccc(Cl)c(OCC=C(C)C)c2)n1`, for which the pEC50 in data set [1] was 6.60. The molecule also displayed a CC50 in data set [2] of 28000 nM.
Consider `CC(C)=CCOc1cc(Nc2ncccn2)ccc1Cl`, for which, in data set [1], the pEC50 is 6.70. This molecule returned a cytotoxic concentration (CC50) in data set [2] of 2500 nM.
On to `CC(C)=CCOc1cc(Nc2nccc(C)n2)ccc1Cl`, for which, in data set [1], the pEC50 was 7.41. Besides, the CC50 in data set [2] stood at 150 nM.
Turning to `CCc1ccnc(Nc2ccc(Cl)c(OCC=C(C)C)c2)n1`, the pEC50 in data set [1] was 7.80. The molecule also showed a CC50 in data set [2] of 330 nM.
`COc1ccnc(Nc2ccc(Cl)c(Oc3ccc(C)cc3)c2)n1` showed a pEC50 in data set [1] of 5.00. In data set [2], the half-maximal cytotoxic concentration (CC50) was above 100000 nM.
The molecule `COc1cc(OC)nc(Nc2ccc(C#N)c(OCC=C(C)C)c2)n1` showed a pEC50 in data set [1] of 6.80. For the same molecule, in data set [2], half-maximal cytotoxicity (CC50) was put at 810 nM.
In data set [1], `Clc1ccc(Nc2ncccn2)cc1Oc1ccccc1` gave a pEC50 of 4.89. This molecule also gave a CC50 in data set [2] of 30000 nM.
With `C/C=C/COc1cc(Nc2nccc(OC)n2)ccc1Cl`, in data set [1], the pEC50 is 7.05. Also, the CC50 in data set [2] turned out to be 17000 nM.
As to `COc1ccnc(Nc2ccc(Cl)c(Sc3ccccc3)c2)n1`, in data set [1], the pEC50 is 6.49. Moreover, the CC50 in data set [2] was 21000 nM.
Regarding `COc1ncnc(Nc2ccc(Cl)c(OCC=C(C)C)c2)n1`, the pEC50 in data set [1] was 7.51. Also, the CC50 in data set [2] came to 18000 nM.
Regarding `CC(C)=CCOc1cc(Nc2ncnc(Cl)n2)ccc1Cl`, the midpoint of cytotoxicity in data set [2], the CC50, lay at 45000 nM.
As for `CCOc1ccnc(Nc2ccc(Cl)c(OCC=C(C)C)c2)n1`, the pEC50 in data set [1] was 7.39. This molecule also came in with a CC50 in data set [2] of 19000 nM.
In the case of `C/C=C/COc1cc(Nc2ncccn2)ccc1Cl`, the negative-log EC50 (pEC50) in data set [1] was 5.64. This molecule displayed a CC50 in data set [2] of 31000 nM.
For `CC(C)=CCOc1cc(Nc2nc(C)nc(Cl)n2)ccc1Cl`, in that order: 4.92 and 40000 nM.
`COc1nc(C)nc(Nc2ccc(Cl)c(OCC=C(C)C)c2)n1` had a pEC50 in data set [1] of 7.00. Further, the CC50 in data set [2] was found to be 12000 nM.
In data set [1], `COc1nc(Nc2ccc(C#N)c(OCC=C(C)C)c2)nc(OC)n1` gave a pEC50 of 7.66. In data set [3], the “Ratio CC50/EC50” value is on record as above 1000. This molecule also gave a CC50 in data set [2] above 100000 nM.
For `CSc1ncnc(Nc2ccc(C#N)c(OCC=C(C)C)c2)n1`, in that order: 8.30, above 1000 and 8400 nM.
In turn, `COc1ccnc(Nc2ccc(Cl)c(Oc3ccccc3)c2)n1` showed a negative-log EC50 (pEC50) in data set [1] of 5.60. In data set [2], this molecule registered a CC50 of 38000 nM.
`COc1ccnc(Nc2ccc(Cl)c(Oc3ccccc3C)c2)n1`: it took 13000 nM to reach half-maximal cytotoxicity in data set [2] (CC50).
Molecule `CNc1ccnc(Nc2ccc(Cl)c(OCC=C(C)C)c2)n1` gave a pEC50 in data set [1] of 8.22. This molecule also registered a CC50 in data set [2] of 690 nM.
The corresponding values for `COc1ccnc(Nc2ccc(Cl)c(Oc3cccc(C)c3)c2)n1` are 6.27 and 18000 nM.
On to `CC(C)=CCOc1cc(Nc2nccc(CO)n2)ccc1Cl`, for which the midpoint of cytotoxicity in data set [2], the CC50, lay at 220 nM.
`COc1ccnc(Nc2ccc(Cl)c(OCC=C(C)C)c2)n1` showed a pEC50 in data set [1] of 8.00. Besides, the CC50 in data set [2] is 9000 nM.
Consider `COc1nc(Nc2ccc(Cl)c(OCC=C(C)C)c2)nc(OC)n1`, for which the pEC50 in data set [1] was 6.54. The molecule further displayed a half-maximal cytotoxic concentration (CC50) in data set [2] of 20000 nM.
Consider `COc1nc(N)nc(Nc2ccc(C#N)c(OCC=C(C)C)c2)n1`, for which the pEC50 in data set [1] is 8.05. Further, the CC50 in data set [2] came to 110 nM.
In data set [1], `CC(C)=CCOc1cc(Nc2ncnc(N)n2)ccc1C#N` gave a pEC50 of 7.82. Also, the CC50 in data set [2] was 200 nM.
For `CNc1ncnc(Nc2ccc(Cl)c(OCC=C(C)C)c2)n1`, in that order: 7.51 and 3100 nM.
In data set [1], `CSc1ccnc(Nc2ccc(Cl)c(OCC=C(C)C)c2)n1` gave a pEC50 of 7.74. This molecule gave a CC50 in data set [2] of 2800 nM.
`COc1cc(N)nc(Nc2ccc(Cl)c(OCC=C(C)C)c2)n1`: in data set [1], the pEC50 was 5.52. This molecule also showed a CC50 in data set [2] of 19000 nM.
The molecule `COc1ccnc(Nc2ccc(C#N)c(OCC=C(C)C)c2)n1` showed a pEC50 in data set [1] of 8.70.
In data set [1], `CC(C)=CCOc1cc(Nc2ncnc(N)n2)ccc1Cl` had a pEC50 of 6.41. In data set [2], this molecule had a cytotoxic concentration (CC50) of 48000 nM.
In data set [1], `CNc1ccnc(Nc2ccc(C#N)c(OCC=C(C)C)c2)n1` gave a negative logarithm of the EC50 (pEC50) of 8.30. Also, in data set [2], the CC50 turned out to be 22 nM.
Molecule `COc1nc(Cl)nc(Nc2ccc(Cl)c(OCC=C(C)C)c2)n1` showed a CC50 in data set [2] of 26000 nM.
The molecule `CC(C)=CCOc1cc(Nc2ncnc(Cl)n2)ccc1C#N` showed a pEC50 in data set [1] of 6.51. The same molecule came in with a cytotoxic concentration (CC50) in data set [2] above 100000 nM.
In the case of `O=C1Nc2ccc(Cl)cc2[C@@](C#CC2CC2)(C(F)(F)F)O1` [EFAVIRENZ], in data set [2], the CC50 was above 100 nM.
Consider `Cc1cc(C#N)cc(C)c1Oc1nc(Nc2ccc(C#N)cc2)nc(N)c1Br` [ETRAVIRINE], for which the CC50 in data set [2] is above 1000 nM.
The molecule `Cc1ccnc2c1NC(=O)c1cccnc1N2C1CC1` [NEVIRAPINE] gave a CC50 in data set [2] above 10000 nM.
